Measured values from ChEMBL document CHEMBL1806371, “Selenocyanates and diselenides: a new class of potent antileishmanial agents” (Eur J Med Chem, 2011).
The source made the active and inactive calls. The rule behind the calls is not given here.

What was measured:
[1] = Selectivity ratio, ratio of IC50 for human THP1 cells to IC50 for Leishmania infantum MCAN/ES/89/IPZ229/1/89 amastigotes; assay type: ADME, cell-based; conditions: THP-1 cells, read-out: Ratio IC50
In short: (§1)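 Selectivity index is IC50 against Jurkat or THP-1 cells divided by IC50 against L. infantum amastigotes. Host cells were treated in log phase at 4×10^5 cells/mL for 24 h at 37 °C, 5% CO2, at 0.08, 0.4, 2.0, 10.0 and 50.0 μM. Viability was measured by flow cytometry with propidium iodide exclusion.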

[2] = tested on: Leishmania infantum; test: Antileishmanial activity against Leishmania infantum MCAN/ES/89/IPZ229/1/89 promastigotes assessed as growth inhibition at 12.5 uM after 24 hrs; assay type: functional
In short: (§2)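 Log-phase L. infantum promastigotes (RPMI-1640, 10% FCS, 25 mM HEPES, pH 7.2, 26 °C) treated at 2×10^6 parasites/mL for 24 h. Screening used 25, 12.5 and 6.25 μM to give percent growth inhibition. Living cells measured by flow cytometry with propidium iodide exclusion. At least three independent experiments.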

[3] = Selectivity ratio, ratio of IC50 for human Jurkat cells to IC50 for Leishmania infantum MCAN/ES/89/IPZ229/1/89 amastigotes; assay type: ADME, cell-based; conditions: read-out: Ratio IC50; in short: as §1
[4] = tested on: Leishmania infantum; test: Antileishmanial activity against Leishmania infantum MCAN/ES/89/IPZ229/1/89 promastigotes assessed as growth inhibition at 6.25 uM after 24 hrs; assay type: functional; in short: as §2
[5] = tested on: Leishmania infantum; test: Antileishmanial activity against Leishmania infantum MCAN/ES/89/IPZ229/1/89 promastigotes assessed as growth inhibition at 25 uM after 24 hrs; assay type: functional; in short: as §2
[6] = tested on: Leishmania infantum; test: Antileishmanial activity against Leishmania infantum MCAN/ES/89/IPZ229/1/89 amastigotes after 24 hrs by microscopy; assay type: functional, organism-based; conditions: MCAN/ES/89/IPZ229/1/89, 24 h
In short: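 Axenic L. infantum amastigotes (M199, 10% FCS, pH 5.4, 37 °C) treated in log phase at 1×10^6 parasites/mL for 24 h. Living cells counted by flow cytometry with propidium iodide exclusion, with microscopic observation by phase contrast or fluorescence. At least three independent experiments.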

[7] = tested on: Leishmania infantum; test: Antileishmanial activity against Leishmania infantum MCAN/ES/89/IPZ229/1/89 promastigotes after 24 hrs […]; assay type: functional, organism-based; conditions: MCAN/ES/89/IPZ229/1/89, 24 h; in short: as §2
[8] = tested on: THP-1; test: Cytotoxicity against human THP1 cells assessed as live cells in neubauer chamber after 24 hrs by trypan blue assay; assay type: cell-based; conditions: THP-1, 24 h
[9] = tested on: Jurkat; test: Cytotoxicity against human Jurkat cells assessed as live cells in neubauer chamber after 24 hrs by trypan blue assay; assay type: cell-based
[10] = tested on: Leishmania infantum; test: Ratio of miltefosine IC50 to compound IC50 for Leishmania infantum MCAN/ES/89/IPZ229/1/89 amastigotes; assay type: functional
[11] = tested on: Leishmania infantum; test: Ratio of edelfosine IC50 to compound IC50 for Leishmania infantum MCAN/ES/89/IPZ229/1/89 amastigotes; assay type: functional
[12] = Permeability across human Caco2 cells; assay type: ADME, cell-based; conditions: Caco-2, read-out: permeability
[13] = Human intestinal absorption in human; assay type: ADME, organism-based; conditions: read-out: HIA
In short: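 Values are computed, not measured. Human intestinal absorption (%) and Caco-2 permeability (nm/s) were predicted in silico with the PreADMET program.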

[14] = tested on: Leishmania infantum; test: Antileishmanial activity against Leishmania infantum MCAN/ES/89/IPZ229/1/89 amastigotes expressing GFP infected in human THP1 cells assessed as parasite infected cells after 48 hrs by flow cytometry (reference value: 35%); assay type: functional, THP-1

Compound | selectivity ratio [1] | GI [2] | selectivity ratio [3] | GI [4] | GI [5] | IC50 [6] | IC50 [7] | IC50 [8] | IC50 [9] | growth inhibition (GI) [2] | growth inhibition (GI) [4] | Ratio IC50 [10] | Ratio IC50 [11] | growth inhibition (GI) [5] | Papp [12] | Fa [13] | Activity [14]
CSc1ccc(C[Se]C#N)cc1 | 6 | 92.9% | 2 | 77.3% | 97.2% | 3020 nM | 11.6 µM | 17 µM | 5.07 µM | – | – | – | – | – | – | – | –
CSc1ccc(C[Se][Se]Cc2ccc(SC)cc2)cc1 | – | – | – | – | 17.5% | – | – | – | – | inactive | inactive | – | – | – | – | – | –
O=[N+]([O-])c1ccccc1C[Se][Se]Cc1ccccc1[N+](=O)[O-] | 8 | 58.9% | 9 | 50% | 77.2% | 290 nM | 12.5 µM | 2.42 µM | 2.62 µM | – | – | 9.8 | 2.8 | – | – | – | –
Cc1ccc(C[Se]C#N)cc1 | 7 | 82.8% | 4 | 52.8% | 98.6% | 3330 nM | 11.8 µM | 24 µM | 14.4 µM | – | – | – | – | – | – | – | –
Cc1ccc(C[Se][Se]Cc2ccc(C)cc2)cc1 | – | – | – | – | 2.5% | – | – | – | – | inactive | inactive | – | – | – | – | – | –
CC(=O)Nc1ccc([Se][Se]c2ccc(NC(C)=O)c(C(=O)O)c2)cc1C(=O)O | – | – | – | – | – | – | – | – | – | – | – | – | – | inactive | – | – | –
N#C[Se]Cc1ccc(Br)cc1 | 4 | 80.8% | 2 | 49.2% | 97.1% | 7950 nM | 11.6 µM | 28.9 µM | 12.7 µM | – | – | – | – | – | – | – | –
CCCCCCCCCCCCCCCCOP(=O)([O-])OCC[N+](C)(C)C [MILTEFOSINE] | 7 | – | 17 | – | – | 2840 nM | 15 µM | 18.5 µM | 33.4 µM | – | – | – | – | – | 2.17 ×10⁻⁶ cm/s | 99% | –
N#C[Se]Cc1ccc(C(F)(F)F)cc1 | 9 | 97.2% | 3 | 79.4% | 98.8% | 2140 nM | 11.3 µM | 19.8 µM | 7.31 µM | – | – | – | – | – | – | – | –
N#Cc1ccc(C[Se][Se]Cc2ccc(C#N)cc2)cc1 | – | 21.9% | – | 10.9% | 32.8% | – | – | – | – | – | – | – | – | – | – | – | –
N#C[Se]Cc1cccc([N+](=O)[O-])c1 | 16 | 80.5% | 21 | 47.2% | 97% | 570 nM | 4.18 µM | 9.32 µM | 12.2 µM | – | – | – | – | – | – | – | –
N#C[Se]Cc1cccc(C#N)c1 | 14 | 71.2% | 16 | 42.2% | 93% | 530 nM | 6.06 µM | 7.6 µM | 8.71 µM | – | – | – | – | – | – | – | –
O=[N+]([O-])c1ccc(CC[Se][Se]CCc2ccc([N+](=O)[O-])cc2)cc1 | – | 3.2% | – | 1.2% | 28.4% | – | – | – | – | – | – | – | – | – | – | – | –
c1ccc2cc(C[Se][Se]Cc3ccc4ccccc4c3)ccc2c1 | – | – | – | – | – | – | – | – | – | – | – | – | – | inactive | – | – | –
N#C[Se]c1ccc(N)cc1 | > 5 | 38.2% | 5 | 14.4% | 76.3% | 9290 nM | 11.2 µM | > 50 µM | 43.8 µM | – | – | – | – | – | – | – | –
CN(C)c1ccc([Se][Se]c2ccc(N(C)C)cc2)cc1 | 29 | 67.7% | > 65 | 51.5% | 77.6% | – | – | > 25 µM | > 50 µM | – | – | – | – | – | 5.61 ×10⁻⁶ cm/s | 100% | 23%
N#C[Se]Cc1ccc2ccccc2c1 | 5 | 81.1% | 4 | 37.1% | 91.5% | 3720 nM | 11.2 µM | 16.8 µM | 14 µM | – | – | – | – | – | – | – | –

Compound | selectivity ratio [1] | GI [2] | selectivity ratio [3] | GI [4] | GI [5] | IC50 [6] | IC50 [7] | IC50 [8] | IC50 [9] | growth inhibition (GI) [2] | growth inhibition (GI) [4] | Ratio IC50 [10] | Ratio IC50 [11] | growth inhibition (GI) [5] | Papp [12] | Fa [13] | Activity [14]
O=[N+]([O-])c1cccc(C[Se][Se]Cc2cccc([N+](=O)[O-])c2)c1 | – | 29.4% | – | 18.1% | 41.2% | – | – | – | – | – | – | – | – | – | – | – | –
CN(C)c1ccc([Se]C#N)cc1 | 16 | 86.7% | 10 | 54.4% | 97.3% | 2790 nM | 9.24 µM | 44.7 µM | 29.3 µM | – | – | – | – | – | – | – | –
COc1ccc(C[Se][Se]Cc2ccc(OC)cc2)cc1 | – | 9.9% | – | 0.5% | 31.7% | – | – | – | – | – | – | – | – | – | – | – | –
N#C[Se]Cc1ccccc1 [BENZYLSELENOCYANATE] | 10 | 64.1% | 4 | 46.5% | 99.4% | 2580 nM | 7.95 µM | 25 µM | 10.7 µM | – | – | – | – | – | – | – | –
N#C[Se]c1ccc(N)c(C(=O)O)c1 | – | – | – | – | – | – | – | – | – | – | – | – | – | inactive | – | – | –
Brc1ccc(C[Se][Se]Cc2ccc(Br)cc2)cc1 | – | 1.9% | – | – | 12.2% | – | – | – | – | – | inactive | – | – | – | – | – | –
N#C[Se]CCc1ccc([N+](=O)[O-])cc1 | 5 | 81.8% | 1 | 46.6% | 88.9% | 3800 nM | 11.9 µM | 17.2 µM | 2.4 µM | – | – | – | – | – | – | – | –
FC(F)(F)c1ccc(C[Se][Se]Cc2ccc(C(F)(F)F)cc2)cc1 | – | 6% | – | 11% | 12.2% | – | – | – | – | – | – | – | – | – | – | – | –
N#C[Se]Cc1ccccc1C#N | 5 | 62.4% | 5 | 31.4% | 90.2% | 3160 nM | 7.75 µM | 17.1 µM | 17.1 µM | – | – | – | – | – | – | – | –
N#Cc1cccc(C[Se][Se]Cc2cccc(C#N)c2)c1 | – | 35.4% | – | 22.6% | 44.3% | – | – | – | – | – | – | – | – | – | – | – | –
N#Cc1ccccc1C[Se][Se]Cc1ccccc1C#N | – | 16.5% | – | 7.3% | 31.5% | – | – | – | – | – | – | – | – | – | – | – | –
CC(=O)Nc1ccc([Se]C#N)cc1C(=O)O | – | – | – | – | – | – | – | – | – | – | – | – | – | inactive | – | – | –
c1ccc(C[Se][Se]Cc2ccccc2)cc1 [BISBENZYLDISELENIDE] | 51 | 43.6% | 41 | 33.2% | 60.4% | 630 nM | – | 32.2 µM | 26.1 µM | – | – | – | – | – | 5.83 ×10⁻⁶ cm/s | 100% | 24%
N#C[Se]Cc1ccc([N+](=O)[O-])cc1 | 25 | 95% | 10 | 82.3% | 98% | 680 nM | 4.3 µM | 16.8 µM | 6.86 µM | – | – | – | – | – | – | – | –
Nc1ccc([Se][Se]c2ccc(N)c(C(=O)O)c2)cc1C(=O)O | – | – | – | – | – | – | – | – | – | – | – | – | – | inactive | – | – | –
N#C[Se]Cc1ccc(C#N)cc1 | 15 | 80.4% | 24 | 51.5% | 97% | 550 nM | 4.14 µM | 7.97 µM | 13.4 µM | – | – | – | – | – | – | – | –
